Screening data from PubChem.
Ecoli tolC = growth inhibitors of E. coli BW25113 tolC mutant | OD615 | growth inhibition, % at 10 µM (by protocol) | 2.2% of 65,000 active | AID 573;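 active = growth inhibition at or above a cutoff equal to the mean over every tested compound plus 3 SD, cut at about 60% in these data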;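 note: growth measured after 20 h incubation at 37 °C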
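Test system: tolC-deleted E. coli BW25113; medium: LB with kanamycin 50 µg/mL; compound: single-point testing at 10 µM; incubation: 20 h compound exposure of bacteria at 37 °C; signal: OD at 615 nm; evaluation: growth inhibition in percent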
Ecoli WT expand = E. coli BW25113 growth inhibition, expanded screen; OD600 absorbance; growth inhibition, % at 100 µM; 0.15% of 98,000 active; AID 710;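 active = growth inhibition above about 50% at one test dose, limit read from the data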;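 note: growth measured after 20 h incubation at 37 °C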
PostGolgi ctrl = inhibits growth of the yeast control strain; efflux-deficient yeast background strain, growth absorbance A615, 16 h; inhibition, % at 10 µM; 5% of 98,000 active; AID 738
Cav3 T inh = inhibitors of human Cav3.2 T-type calcium channel; O95180; Cav3.2-expressing cells, Fluo-4 calcium fluorescence FDSS; stronger effect = lower value; B-score at 10 µM; 4% of 100,000 active; AID 449739;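 active = single-dose well whose peak fluorescence ratio is a statistical outlier from its plate by either plate-standardised score or position-corrected B-score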
PostGolgi yeast = growth inhibition of a yeast mutant, post-Golgi transport screen; AID 739; 0.9% of 98,000 active; inhibition, % at 10 µM; post-Golgi transport phenotypic cell assay;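 note: yeast cells grown in 1536-well plates; yeast grown about 18 h at 30C before absorbance read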
PTK2B oligo ant = Pyk2 (human) oligomerization antagonism; z-score (the deposit names both 25 µM and 10 µM); AID 1347419; 0.83% of 99,000 active; Q14289; Q293 cells, Pyk2 FERM NanoBiT luminescence; stronger effect = lower value;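 active = Z-score of -3 or lower, scaled per plate to the spread of control and sample wells; inactive = z-score above -3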;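 note: negative z-score means lost luminescence so less FERM oligomerization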
Numbers without * were called inactive; / = no result given. The list is not random: actives were taken first. Their share in the collection is about 8.7%. Cut-off read from the data, not from the text of the source, unless noted: active = inhibition above about 30%; inactive = the rest.

SMILES | Ecoli tolC | Ecoli WT expand | PostGolgi ctrl | Cav3 T inh | PostGolgi yeast | PTK2B oligo ant
O=C(COc1cccc2ccccc12)NNC(=O)c1cccs1 | / | 4 | 13 | / | 2 | -0.33
CCOC(=O)C(C)Oc1ccc(C2NC(=O)NC(C)=C2C(C)=O)cc1Br (configuration not stated) | -9 | 9 | 1 | -0.37 | 7 | 0.08
COC(=O)c1ccccc1NC(=O)c1ccc(COc2ccccc2)o1 | 60 | -13 | 36* | -0.62 | -12 | -1.2
O=c1c(Cc2ccc(Cl)cc2Cl)c(O)ccn1Cc1ccc(Cl)cc1 | / | 2 | 62* | -2.4 | 14 | -2.7
Cc1cc(C)nc(-n2nc(C)cc2NC(=O)CNCc2ccccc2)n1 | / | -4 | 8 | -0.025 | 11 | 0.33
Cc1nc2ccc(C(C(F)(F)F)(C(F)(F)F)C(F)(F)F)cc2[nH]1 | 100* | 3 | 66* | 0.088 | 8 | -1.9
Cc1cc(NC(=O)COc2cccc(Oc3ccccc3)c2)no1 | -7 | -3 | 31* | -1.1 | 5 | 0.94
CC1=C(N2CCOCC2)CCC1=O | / | / | / | 0.82 | / | /
CCn1cc(C(=O)NC2CCCCCC2)c2cc(OC)c(OC)cc2c1=O | -7 | -6 | 2 | 1.7 | 0 | -0.08
Cc1cc(C)c2c(=O)n(CC(=O)N3CCC(Cc4ccccc4)CC3)sc2n1 | -6 | 5 | 45* | / | -1 | /
CCN(CC)c1ccc(C(=O)OCC(=O)N2CCN(c3ccccc3)CC2)cc1 | -5 | -11 | -1 | 0.52 | 24 | 0.51
COCCn1nnnc1C(c1ccccc1OC)N1CCN(c2ccccc2)CC1 (configuration not stated) | 5 | -8 | 3 | -0.1 | -2 | -2.6
N#Cc1cccc(-c2cn(S(=O)(=O)c3ccc(Cl)cc3)nc2N)c1 | 0 | 0 | 31* | 0.79 | -7 | -0.14
Cc1ccc(OCc2nnc(SCc3nc4ccccc4[nH]3)n2Cc2ccco2)cc1 | 26 | 3 | 32* | -8.5* | -4 | -0.41
O=C(CSc1nccn1-c1ccccc1)Nc1ccc2c(c1)OCO2 | 6 | 6 | 13 | -0.2 | 0 | -0.83
O=C(CN(Cc1ccccc1)C(=O)c1cc2c(s1)CCC2)NCc1cccs1 | / | -14 | 35* | -4.5* | 1 | -1.1
CC1=C(C)C(=O)N(c2ccccn2)C1=O | -29 | -4 | 3 | 0.92 | -10 | 0.56
Cc1cc(C)c(C)c(S(=O)(=O)N2CCC(C(=O)OCC(=O)N3c4ccccc4NC(=O)C3(C)C)CC2)c1C | / | -20 | 11 | -1.9 | 3 | -0.79
CC1CCN(c2oc(-c3ccccc3Cl)nc2C#N)CC1 | 6 | 3 | 24 | -0.67 | -3 | -1.1
CCOC(=O)c1c(CN(CC)CC)oc2ccc(OC)cc12 | / | / | / | 0.22 | / | 0.58
COc1ccc(OC)c(C2C(C(=O)Nc3cccnc3)=C(C)NC3=C2C(=O)CCC3)c1 (configuration not stated) | -14 | -1 | 1 | 0.038 | 2 | 0.42
CC(C)(C)C1CCc2c(sc(NC(=O)C3CCCO3)c2C(N)=O)C1 (configuration not stated) | / | 8 | 60* | 0.68 | 4 | -1.2
COCCNC(=O)C(c1ccc(F)cc1)N(CC1CCCO1)C(=O)CCC(=O)Nc1ccccn1 (configuration not stated) | -9 | -1 | 1 | 0.51 | 31* | 1.3
COCc1cc(C)nc(OCC(=O)N/N=C/c2cc(C)n(-c3c(C)cccc3C)c2C)c1C#N | / | -1 | 10 | -4.4* | 1 | -0.05
O=C(OCC#CCSc1nnc(-c2ccc([N+](=O)[O-])cc2)o1)c1cccs1 | / | -7 | 6 | -2.2 | 3 | 0.71
SMILES | Ecoli tolC | Ecoli WT expand | PostGolgi ctrl | Cav3 T inh | PostGolgi yeast | PTK2B oligo ant
CC1(C(=O)N(c2ccccc2)C(C(=O)NC2CCCC2)c2ccccn2)CC(=O)N=C2C=CC=CN21 (configuration not stated) | -13 | 0 | 1 | -1.4 | 1 | 0.61
Cc1ccc(C)c(S(=O)(=O)Nc2ccc3scnc3c2)c1 | 15 | 7 | 50* | -4.6* | -5 | -1.4
CCCCCNC(=O)c1ccc2c(=O)[nH]c3c(C(=O)NCC4CCCO4)sc(=S)n3c2c1 (configuration not stated) | 100* | -5 | 6 | -3.1 | -1 | -1.5
CCN(CC)c1ccc2c(c1)oc(=O)c1c(Cl)cc(=O)oc12 | 13 | 0 | 13 | -0.8 | 9 | 0.7
CCOc1cccc(-c2nnc3sc(-c4cc(OC)c(OC)cc4OC)nn23)c1 | 0 | / | / | / | / | /
CCCCn1c(NC(=O)c2ccccc2Cl)c(C#N)c2nc3ccccc3nc21 | 99* | -6 | 18 | -8.8* | 33* | -1.2
CCN(CC)CCOc1nnc(-c2ccc(C)cc2)c2ccccc12 | / | 1 | 3 | 0.52 | -10 | 0.02
COC(=O)c1ccc(CSc2nc3ccccc3[nH]2)o1 | / | 14 | 8 | -0.12 | -7 | 2
CC1CCCC(C)N1C(=O)CSc1nnc(COc2ccccc2)n1-c1ccccc1 (configuration not stated) | / | -2 | 2 | -3.5* | -1 | -0.73
CC1(C)COCN1S(=O)(=O)c1ccc(C(=O)Nc2nnc(-c3ccc(Cl)s3)o2)cc1 | 99* | 6 | 18 | / | 5 | /
Cc1c(Br)c([N+](=O)[O-])nn1CC(=O)N1CCCc2ccccc21 | / | 1 | 30 | -0.67 | 18 | -0.65
O=C(c1cc2ccccn2n1)N1CCN(c2ccccn2)CC1 | -9 | 4 | 5 | -0.12 | -3 | /
COc1ccc([N+](=O)[O-])cc1NC(=S)NC(NC(=O)C(c1ccccc1)c1ccccc1)C(Cl)(Cl)Cl (configuration not stated) | / | -8 | 6 | 0.04 | -3 | -1.9
COc1ccc(N2CCN(C(c3ccccc3OC)c3nnnn3C3CCCC3)CC2)cc1 (configuration not stated) | 9 | -9 | 3 | -5.9* | 3 | -2.9
Cc1cc(C)cc(CSCC(=O)N/N=C/c2ccc(OCC(=O)NCc3ccco3)cc2)c1 | / | -8 | 10 | 0.33 | -2 | -3.1*
C=CCNC(=O)C1(c2ccccc2)CC1(Cl)Cl (configuration not stated) | / | / | / | / | / | 0.92
CCCCCCNC(=O)c1c(N)n(/N=C/c2ccco2)c2nc3ccccc3nc12 | -16 | / | / | / | / | /
Brc1ccccc1-c1nnc2sc(-c3ccc4c(c3)OCCO4)nn12 | 13 | -4 | 60* | -4 | 3 | -0.06
Cc1cc(=O)n2c(-c3ccccc3C)n[nH]c2n1 | -36 | -8 | 5 | -0.067 | 31* | 1.6
CCN(CC)CCn1c(NCc2nc3ccccc3n2Cc2ccccc2)nc2ccccc21 | / | 7 | 23 | -4.2* | 13 | -0.24
N#CC1=C2SCC(O)(c3ccccc3)N2C(=O)CC1c1ccccc1 (configuration not stated) | 13 | -10 | 1 | -3.1 | 41* | -2
S=C(NCc1ccco1)Nc1ccc(Cl)c(Cl)c1 | / | 47 | 41* | -3.3 | 4 | 0.63
CCOC(=O)N1CCN(C(=O)CN(Cc2ccccc2)S(C)(=O)=O)CC1 | -12 | 3 | 5 | 0.39 | 5 | 1.8
Cc1ccc(NC(=O)Cc2ncc(C(F)(F)F)cc2Cl)cc1Cl | / | -6 | 6 | -4.8* | -11 | -0.08
Cc1cccc(Oc2sc(C(=O)c3ccccc3)c(N)c2C#N)c1 | / | -9 | 19 | -0.093 | 27 | -1.6
